This note sets out measurements from ChEMBL document CHEMBL1158394, “Diversity-oriented synthesis of furo[3,2-f]chromanes with antimycobacterial activity” (Eur J Med Chem, 2009).

Series [1] relates to Escherichia coli. Description: Antibacterial activity against Escherichia coli CIP188631 after 24 hrs by twofold serial dilution method. It counts as functional, organism-based. In outline:
(§1)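 LB precultures grown 24 h, diluted 1/1000 and seeded; twofold serial drug dilutions in LB; 37 °C for 24 h; growth read as optical density at 595 nm; 90% inhibitory concentration obtained by curve fitting; tetracycline positive control; duplicate in two independent experiments.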

In series [2] the test system is Mycobacterium tuberculosis. Description: Antimycobacterial activity against Mycobacterium tuberculosis H37Rv after 6 days by microdilution resazurin assay. It counts as functional. Conditions: 144 h. In outline: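 The M. tuberculosis H37Rv inoculum is grown in Dubos medium with 10% ADC enrichment. DMSO drug stocks (50 mg/mL) are serially diluted twofold in 96-well plates, with DMSO and isoniazid controls. Plates are sealed and held at 37 °C for 6 days, then 0.01% resazurin is added for another 24 h. MIC95 is taken at >95% growth inhibition, in µg/mL. Duplicate runs in two independent experiments.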
(In general: Dilution methods test growth across graded concentrations, often in twofold steps.)

Series [3] has as its system Vero. The series can be described thus: Cytotoxicity against african green monkey Vero cells after 48 hrs by MTT assay. It counts as cell-based. Conditions: Chlorocebus sabaeus. In outline: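 Vero cells seeded at 10⁵ cells/mL and preincubated 24 h at 37 °C, 5% CO₂; compounds added at various concentrations in 1% DMSO for 48 h; MTT (5 mg/mL solution) then added for 4 h at 37 °C; absorbance at 595 nm; 50% inhibitory concentration by curve fitting; duplicate in two independent experiments.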
For orientation: Formazan colour is commonly taken as a measure of viable cells.

For series [4], the system named is Staphylococcus aureus. Description: Antibacterial activity against Staphylococcus aureus ATCC 6538 after 24 hrs by twofold serial dilution method. Type of series: functional. Conditions: ATCC 6538, 24 h. In outline:
as §1

The test system of series [5] is Mycolicibacterium smegmatis. Description: Antimycobacterial activity against Mycobacterium smegmatis str. MC2 155 up to 100 ug/mL. It counts as functional, organism-based.
Series [6] relates to Escherichia coli. Description: Genotoxicity in Escherichia coli PQ37 assessed as DNA damage-induced beta-galactosidase release by SOS-chromotest. Type of series: toxicity, organism-based. A digest of the protocol: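 E. coli PQ37 carrying lacZ under control of the SOS gene sfiA; DNA damage induces β-galactosidase, detected by chromogenic reaction with X-gal; duplicate in two independent experiments.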

The subject of series [7] is Candida tropicalis. The series can be described thus: Antifungal activity against Candida tropicalis ATCC 66029 after 24 hrs by disk diffusion method. It counts as functional, organism-based. In outline:
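Kirby–Bauer disk diffusion: C. tropicalis suspension spread on solid Sabouraud plates; 6 mm paper discs impregnated with serial dilutions in DMSO placed on plates; inhibition zone diameter measured after 24 h at 30 °C; itraconazole positive control; duplicate in two independent experiments.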
A general note: A growth-free zone around the sample is the usual read-out of agar diffusion tests.

The structures appear in SMILES notation. ≈ marks a conversion by molar mass, not a printed value. Calls of active or inactive are those of the source. No cut-off for these calls is given here.

As to `CC(=O)OCc1cc2c3c(c(C)c(C)c2o1)OC(C)(C)CC3`, the outcome in series [1] was inactive. This compound also yielded an MIC95 in series [2] of 10 µg/mL (≈ 33.1 µM).

In the case of `Cc1c2c(c3cc(-c4cnccn4)oc3c1C)CCC(C)(C)O2`, the outcome in series [1] was inactive. The compound further gave an MIC95 in series [2] of 10 µg/mL (≈ 32.4 µM).

Consider `Cc1c(C)c2c(c(C)c1O)CC[C@@](C)(CCC[C@H](C)CCC[C@H](C)CCCC(C)C)O2` [ALPHA-TOCOPHEROL], for which the result in series [1] was inactive. In series [2], this compound returned an MIC95 of 10 µg/mL (≈ 23.2 µM).

In the case of `CC(=O)OCCCc1c(-c2cccnc2)oc2ccc3c(c12)CCC(C)(C)O3`, inhibition in series [3] was half-maximal at 17.5 µg/mL (≈ 46.1 µM) (IC50). In addition, in series [1], the result was inactive.

In turn, `Cc1c2c(c3cc(-c4ccncc4)oc3c1C)CCC(C)(C)O2` registered an IC50 in series [3] of 5.1 µg/mL (≈ 16.6 µM). For the same compound, the outcome in series [1] was inactive. The compound further returned an MIC95 in series [2] of 2.5 µg/mL (≈ 8.13 µM).

As to `COC(=N)c1ccc(-c2cc3c4c(c(C)c(C)c3o2)OC(C)(C)CC4)cn1`, the IC50 in series [3] came out at 3.6 µg/mL (≈ 9.88 µM). Moreover, the result in series [1] was inactive. The MIC90 in series [4] came out at 5 µg/mL (≈ 13.7 µM). For the same compound, the MIC95 in series [2] stood at 0.6 µg/mL (≈ 1.65 µM).

For the compound `CC1(C)CCc2c(ccc3oc(-c4cccnc4)c(CCCO)c23)O1`, the IC50 in series [3] is > 25 µg/mL. Also, the outcome in series [1] was inactive. The MIC95 in series [2] worked out at 5 µg/mL (≈ 14.8 µM).

`Cc1c(C)c2c(c(C)c1O)CCC(C)(C)O2` [APC-100]: the result in series [1] was inactive. This compound showed an MIC95 in series [2] of 10 µg/mL (≈ 45.4 µM).

For `Cc1c2c(c3cc(-c4ccc(-c5nn[nH]n5)nc4)oc3c1C)CCC(C)(C)O2`, the outcome in series [1] was inactive. This compound gave an MIC95 in series [2] of 10 µg/mL (≈ 26.6 µM).

On to `CC1(C)C=Cc2c(ccc3c2C2CCCOC2O3)O1` (stereo unspecified), for which the outcome in series [1] was inactive. In series [2], the MIC95 was 250 µg/mL (≈ 968 µM).

For `Cc1c2c(c3cc(C4CCCO4)oc3c1C)CCC(C)(C)O2` (stereo unspecified), the outcome in series [1] was inactive. For the same compound, the MIC95 in series [2] is > 10 µg/mL.

With `NNC(=O)c1ccncc1` [ISONIAZID], in series [3], the IC50 was > 500 µg/mL. Further, in series [1], the outcome was inactive. Further, the MIC95 in series [2] turned out to be 0.25 µg/mL (≈ 1.82 µM).

`CC1(C)CCc2c(ccc3oc4ccccc4c23)O1` gave an IC50 in series [3] of 100 µg/mL (≈ 396 µM). In addition, in series [1], the outcome was inactive. Moreover, in series [2], the MIC95 amounted to 10 µg/mL (≈ 39.6 µM).

For the compound `Cc1c2c(c3cc(CCC(=O)N4CCN(C)CC4)oc3c1C)CCC(C)(C)O2`, in series [1], the result was inactive. In addition, the MIC95 in series [2] is > 10 µg/mL.

As to `Cc1c2c(c3cc(CC#N)oc3c1C)CCC(C)(C)O2`, the outcome in series [1] was inactive. In series [2], the MIC95 was > 10 µg/mL.

`CC1(C)CCc2c(ccc3oc(-c4ccncc4)c(CCCO)c23)O1`: the IC50 in series [3] was > 25 µg/mL. Further, the outcome in series [1] was inactive. For the same compound, the MIC95 in series [2] was found to be 5 µg/mL (≈ 14.8 µM).

For `Cc1c2c(c3cc(-c4cccnc4)oc3c1C)CCC(C)(C)O2`, in series [1], the result was inactive. The compound also had an MIC95 in series [2] of 5 µg/mL (≈ 16.3 µM).

`Cc1c(-c2ccncc2)oc2ccc3c(c12)C=CC(C)(C)O3`: the IC50 in series [3] turned out to be 12.8 µg/mL (≈ 43.9 µM). Besides, in series [1], the outcome was inactive. Also, the MIC90 in series [4] came to 5 µg/mL (≈ 17.2 µM). Moreover, the MIC95 in series [2] is 5 µg/mL (≈ 17.2 µM).

For the compound `Cc1c2c(c3cc(/C=C/c4cccnc4)oc3c1C)CCC(C)(C)O2`, the IC50 in series [3] is > 100 µg/mL. Besides, the outcome in series [1] was inactive. For the same compound, the MIC95 in series [2] amounted to 5 µg/mL (≈ 15 µM).

With `Cc1c2c(c3cc(Cc4cccnc4)oc3c1C)CCC(C)(C)O2`, in series [3], the midpoint of inhibition, the IC50, lay at 6.4 µg/mL (≈ 19.9 µM). For the same compound, the result in series [1] was inactive. The same compound returned an MIC90 in series [4] of 5 µg/mL (≈ 15.6 µM). The MIC95 in series [2] came to 3 µg/mL (≈ 9.33 µM).

For the compound `Cc1c2c(c3cc(-c4ccc(Cl)nc4)oc3c1C)CCC(C)(C)O2`, the result in series [1] was inactive. In addition, in series [2], the MIC95 was > 10 µg/mL.

For `Cc1c2c(c3cc(-c4cccs4)oc3c1C)CCC(C)(C)O2`, the concentration for half-maximal inhibition (IC50) in series [3] is > 100 µg/mL. Moreover, the result in series [1] and in series [5] was inactive. Further, the MIC95 in series [2] was determined as 6.2 µg/mL (≈ 19.8 µM).

Compound `Cc1c2c(c3cc(-c4ccc[n+]([O-])c4)oc3c1C)CCC(C)(C)O2` gave an IC50 in series [3] of 5.6 µg/mL (≈ 17.3 µM). Also, in series [1], the outcome was inactive. The MIC90 in series [4] worked out at 5 µg/mL (≈ 15.5 µM). In series [2], this compound had an MIC95 of 5 µg/mL (≈ 15.5 µM).

On to `CC(=O)OCCCc1c(-c2ccncc2)oc2ccc3c(c12)CCC(C)(C)O3`, for which, in series [3], 14.9 µg/mL (≈ 39.3 µM) corresponded to half-maximal inhibition (IC50). Further, the result in series [1] was inactive. The MIC90 in series [4] stood at 5 µg/mL (≈ 13.2 µM).

Take `Cc1c2c(c3cc(CCC(=O)N4CCCC4)oc3c1C)CCC(C)(C)O2`: the outcome in series [1] was inactive. Also, the MIC95 in series [2] worked out at 10 µg/mL (≈ 28.1 µM).

As for `Cc1c2c(c3cc(Cc4ccc(Cl)cc4)oc3c1C)CCC(C)(C)O2`, in series [3], the IC50 is > 100 µg/mL. Moreover, the outcome in series [1] was inactive. The MIC95 in series [2] turned out to be 25 µg/mL (≈ 70.4 µM).

For `Cc1c2c(c3cc(-c4ccc(C#N)nc4)oc3c1C)CCC(C)(C)O2`, the result in series [1] was inactive. Also, the MIC95 in series [2] was > 10 µg/mL.

On to `Cc1c2c(c3cc(CCC(=O)N4CCOCC4)oc3c1C)CCC(C)(C)O2`, for which the result in series [1] was inactive. This compound displayed an MIC95 in series [2] of 10 µg/mL (≈ 26.9 µM).

For `Cc1c2c(c3cc(-c4ccccn4)oc3c1C)CCC(C)(C)O2`, in series [1], the outcome was inactive. In series [2], this compound returned an MIC95 of 100 µg/mL (≈ 325 µM).

Compound `CC1(C)C=Cc2c(ccc3oc(-c4ccncc4)cc23)O1` returned an IC50 in series [3] of 8.7 µg/mL (≈ 31.4 µM). For the same compound, the result in series [1] was inactive. Moreover, the MIC90 in series [4] came out at 5 µg/mL (≈ 18 µM). In addition, the MIC95 in series [2] was determined as 2.5 µg/mL (≈ 9.01 µM).

Regarding `Cc1c2c(c3cc(-c4cccnc4)oc3c1C)C(=O)CC(C)(C)O2`, the result in series [1] was inactive. Moreover, in series [2], the MIC95 was > 10 µg/mL.

With `CC(=O)OCCCc1c(Br)oc2ccc3c(c12)CCC(C)(C)O3`, in series [1], the outcome was inactive.

As for `Cc1c2c(c3cc(-c4ccc(NCCCN(C)C)nc4)oc3c1C)CCC(C)(C)O2`, the Activity entry in series [6] is given as “Toxic”. In series [3], this compound registered an IC50 of 1.6 µg/mL (≈ 3.93 µM). The “diameter of the inhibition zone (DIZ)” value in series [7] was “Active”. In addition, the outcome in series [1] was inactive. Further, the MIC90 in series [4] was 5 µg/mL (≈ 12.3 µM). In series [2], the MIC95 stood at 3 µg/mL (≈ 7.36 µM).

Regarding `Cc1c2c(c3cc(Cc4cccs4)oc3c1C)CCC(C)(C)O2`, the outcome in series [1] and in series [5] was inactive. The same compound had an MIC95 in series [2] of 12.5 µg/mL (≈ 38.3 µM).

In the case of `Cc1c2c(c3cc(CCc4cccnc4)oc3c1C)CCC(C)(C)O2`, 7.3 µg/mL (≈ 21.8 µM) corresponded to half-maximal inhibition in series [3] (IC50). The result in series [1] was inactive. Moreover, the MIC90 in series [4] came to 5 µg/mL (≈ 14.9 µM). For the same compound, in series [2], the MIC95 is 5 µg/mL (≈ 14.9 µM).

The IC50 is the point on the concentration scale where inhibition reaches its midpoint. As usually defined, the MIC90 is an inhibitory concentration at the 90% level, which refers to growth in some studies and to a panel of isolates in others.
